Measurements as given in ChEMBL document CHEMBL1130380, “Studies on selection blockers. 5. Design, synthesis, and biological profile of sialyl Lewis x mimetics based on modified serine-glutamic acid dipeptides” (J Med Chem, 1997).

What was measured:
P-selectin [1] = target: T1, P-selectin (Mus musculus, UniProt Q01102); assay: Blocking activity using seletin-IgG chimeras in a Selectin P competitive binding assay.
T1 sequence (Q01102 whole entry): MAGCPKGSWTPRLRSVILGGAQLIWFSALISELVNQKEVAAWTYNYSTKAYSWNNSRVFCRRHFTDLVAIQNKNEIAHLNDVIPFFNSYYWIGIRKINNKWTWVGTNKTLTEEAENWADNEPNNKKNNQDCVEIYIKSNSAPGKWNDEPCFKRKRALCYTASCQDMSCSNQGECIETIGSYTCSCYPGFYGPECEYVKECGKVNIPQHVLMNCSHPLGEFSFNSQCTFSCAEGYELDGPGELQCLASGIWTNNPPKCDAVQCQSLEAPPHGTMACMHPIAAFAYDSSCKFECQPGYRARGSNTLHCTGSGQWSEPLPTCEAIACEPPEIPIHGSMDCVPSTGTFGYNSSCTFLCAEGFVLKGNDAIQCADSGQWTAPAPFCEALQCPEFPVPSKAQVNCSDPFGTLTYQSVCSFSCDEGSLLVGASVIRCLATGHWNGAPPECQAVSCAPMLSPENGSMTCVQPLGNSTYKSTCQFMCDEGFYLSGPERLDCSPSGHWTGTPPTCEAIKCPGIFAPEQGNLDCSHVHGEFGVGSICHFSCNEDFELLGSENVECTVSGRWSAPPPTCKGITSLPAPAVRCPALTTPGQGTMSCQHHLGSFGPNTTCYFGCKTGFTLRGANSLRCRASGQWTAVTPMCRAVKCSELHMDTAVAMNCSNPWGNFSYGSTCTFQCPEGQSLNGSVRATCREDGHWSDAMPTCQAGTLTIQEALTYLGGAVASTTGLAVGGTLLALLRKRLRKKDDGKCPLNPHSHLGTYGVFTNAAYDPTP
How it was run: (§1)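 Selectin-Ig fusion protein is premixed for 30 min at room temperature with biotin-anti-human IgG (Fc) and streptavidin-alkaline phosphatase (each 1:500 in 1% BSA-PBS). The complex is preincubated 30 min with test compound (final 100, 25, 6.25, 1.56 µM; 10 mM water stock). It is then bound 45 min at 37 °C to wells coated with sLex-pentaceramide and blocked with 5% BSA. Read-out is p-nitrophenylphosphate absorbance, expressed as % binding versus controls.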

L-selectin [2] = target: T2, L-selectin (Mus musculus, UniProt P18337); assay: Blocking activity using seletin-IgG chimeras in a Selectin L competitive binding assay.; how it was run: as §1
T2 sequence (P18337 whole entry): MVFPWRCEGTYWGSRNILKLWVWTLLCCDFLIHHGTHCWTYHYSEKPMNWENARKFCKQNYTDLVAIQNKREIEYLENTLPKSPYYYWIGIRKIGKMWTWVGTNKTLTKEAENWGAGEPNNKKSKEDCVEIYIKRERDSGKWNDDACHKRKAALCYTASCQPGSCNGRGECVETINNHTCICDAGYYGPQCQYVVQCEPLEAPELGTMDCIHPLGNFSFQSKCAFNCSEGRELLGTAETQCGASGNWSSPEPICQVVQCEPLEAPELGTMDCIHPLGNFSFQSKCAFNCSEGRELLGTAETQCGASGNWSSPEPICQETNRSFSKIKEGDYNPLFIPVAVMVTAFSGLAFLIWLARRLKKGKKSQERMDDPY

E-selectin = target: T3, E-selectin (Mus musculus, UniProt Q00690); assay: In vitro inhibitory activity against Selectin E-sialyl Lewis X (sLex) binding
T3 sequence (Q00690 whole entry): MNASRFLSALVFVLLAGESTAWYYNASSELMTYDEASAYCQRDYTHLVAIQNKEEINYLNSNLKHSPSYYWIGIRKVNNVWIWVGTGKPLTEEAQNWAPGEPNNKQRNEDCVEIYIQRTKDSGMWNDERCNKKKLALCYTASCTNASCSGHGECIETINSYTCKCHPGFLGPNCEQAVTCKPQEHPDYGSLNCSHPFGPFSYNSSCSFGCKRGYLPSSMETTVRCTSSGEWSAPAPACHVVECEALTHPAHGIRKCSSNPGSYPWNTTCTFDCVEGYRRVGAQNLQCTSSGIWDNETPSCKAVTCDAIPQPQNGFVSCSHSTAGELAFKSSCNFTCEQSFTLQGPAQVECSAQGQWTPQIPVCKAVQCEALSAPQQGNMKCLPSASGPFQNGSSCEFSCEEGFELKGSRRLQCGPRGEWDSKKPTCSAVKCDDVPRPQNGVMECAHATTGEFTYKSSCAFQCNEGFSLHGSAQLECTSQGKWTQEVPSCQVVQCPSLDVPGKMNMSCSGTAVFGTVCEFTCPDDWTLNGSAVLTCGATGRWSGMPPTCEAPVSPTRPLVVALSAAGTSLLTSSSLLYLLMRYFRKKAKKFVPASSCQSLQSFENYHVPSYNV
How it was run: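 sLex-pentaceramide (100 pmol/well) dried onto wells, blocked with 5% BSA-PBS 1 h RT. E-selectin-Ig fusion premixed 30 min RT with biotin-anti-human IgG(Fc)/streptavidin-alkaline phosphatase. Compounds (water stock 10 mM; final 100, 25, 6.25, 1.56 µM) preincubated with complex 30 min RT, then added to wells 45 min at 37 °C. Read-out: p-nitrophenylphosphate in diethanolamine pH 9.8; % binding versus no-compound control, background without selectin-Ig.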

L-selectin [3] = target: T2, L-selectin; assay: Blocking activity using selectin-IgG chimeras in a Selectin L competitive binding assay.; how it was run: as §1
P-selectin [4] = target: T1, P-selectin; assay: Blocking activity using selectin-IgG chimeras in a Selectin P competitive binding assay.; how it was run: as §1

Compound | IC50 (P-selectin [1]) | IC50 (L-selectin [2]) | IC50 (E-selectin) | IC50 (L-selectin [3]) | IC50 (P-selectin [4])
CCCCCCCCCCCCCCC(CCCCCCCCCCCCCC)C(=O)N[C@@H](CO[C@@H]1O[C@@H](C)[C@@H](O)[C@H](O)[C@@H]1O)C(=O)N[C@@H](CCC(=O)O)C(=O)NC | 2.1 µM | 18 µM | > 1000 µM |  | 
CCCCCCCCCCCCCCC(CCCCCCCCCCCCCC)CO[C@@H]1O[C@H](CO)[C@@H](O[C@@H]2O[C@H](CO)[C@H](O)[C@H](OS(=O)(=O)O)[C@H]2O)[C@H](O[C@@H]2O[C@@H](C)[C@@H](O)[C@@H](O)[C@@H]2O)[C@H]1O | 100 µM | 30 µM | 280 µM |  | 
CCCCCCCCCCCCCCC(CCCCCCCCCCCCCC)C(=O)N[C@H](CO[C@@H]1O[C@@H](C)[C@@H](O)[C@H](O)[C@@H]1O)C(=O)N[C@H](CCC(=O)O)C(=O)NC |  |  | > 1000 µM | 39 µM | 1900 nM
CCCCCCCCCCCCCCC(CCCCCCCCCCCCCC)C(=O)N[C@H](CO[C@@H]1O[C@@H](C)[C@@H](O)[C@H](O)[C@@H]1O)C(=O)N[C@@H](CCC(=O)O)C(=O)NC | 0.5 µM | 6 µM | 13 µM |  | 
CCCCCCCCCCCCCCC(CCCCCCCCCCCCCC)C(=O)N[C@@H](CO[C@@H]1O[C@@H](C)[C@@H](O)[C@H](O)[C@@H]1O)C(=O)N[C@H](CCC(=O)O)C(=O)NC | 0.7 µM | 9.4 µM | 5.5 µM |  | 
CC(=O)N[C@H]1[C@H]([C@H](O)[C@H](O)CO)O[C@@](O[C@H]2[C@@H](O)[C@@H](CO)O[C@@H](O[C@@H]([C@H](O[C@@H]3O[C@@H](C)[C@@H](O)[C@@H](O)[C@@H]3O)[C@H](C=O)NC(C)=O)[C@H](O)CO)[C@@H]2O)(C(=O)O)C[C@@H]1O [SIALYL LEWIS X] | > 1000 µM | > 1000 µM | 600 µM |  | 
